In ChEMBL document CHEMBL5036326, “Development of Covalent, Clickable Probes for Adenosine A1 and A3 Receptors” (J Med Chem, 2021):
Blank lines part the entries; values can stand above or below the compound they belong to. Active and inactive are the calls of the source. The rule behind the calls is not given here.

Experiments:
[1] = target: T1, Adenosine receptor A1 (Homo sapiens, UniProt P30542); test: Antagonist activity at human adenosine A1 receptor expressed in Flp-In-CHO cell membrane assessed as inhibition of forskolin-stimulated cAMP accumulation preincubated for 5 min followed by forskolin stimulation and further incubated for 30 mins in presence of NECA by alphascreen LANCE assay
T1 sequence (P30542 whole entry): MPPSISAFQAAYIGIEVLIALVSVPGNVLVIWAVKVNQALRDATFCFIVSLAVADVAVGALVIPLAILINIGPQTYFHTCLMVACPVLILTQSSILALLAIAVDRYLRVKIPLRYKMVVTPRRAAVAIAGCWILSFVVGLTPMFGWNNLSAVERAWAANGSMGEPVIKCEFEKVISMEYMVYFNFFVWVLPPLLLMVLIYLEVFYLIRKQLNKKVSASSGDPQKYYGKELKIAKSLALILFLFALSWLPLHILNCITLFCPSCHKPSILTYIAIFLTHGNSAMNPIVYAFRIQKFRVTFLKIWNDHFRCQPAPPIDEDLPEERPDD

[2] = target: T2, Adenosine receptor A1 (Homo sapiens) (UniProt P30542); settings: Flp-In-CHO, Membrane, filed as antagonist, time 40.0 min
T2 sequence (whole entry): T1 sequence (P30542 whole entry)

[3] = target: T2, Adenosine receptor A1 (Homo sapiens); test: Displacement of [3H] DPCPX from human A1 adenosine receptor expressed in Flp-In-CHO cell membrane at 10 uM incubated for 4 hrs by microbeta scintillation counting method; format: cell membranes
Method in brief: (§1)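 Membranes (15 μg) from hA1R-FlpInCHO cells incubated with competing ligand and about 1 nM [3H]DPCPX for 4 h at 25 °C. Binding buffer: HEPES, glucose, salts, 1 unit/mL ADA, pH 7.4. Filtration, ice-cold 0.9% NaCl washes, then β-counting. Nonspecific binding defined with 1 μM SLV320. Specific binding normalized to binding without competitor.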

[4] = target: T1, Adenosine receptor A1; test: Displacement of [3H] DPCPX from human A1 adenosine receptor expressed in Flp-In-CHO cell membrane incubated for 4 hrs by microbeta scintillation counting method; format: cell membranes
[5] = target: T2, Adenosine receptor A1 (Homo sapiens); test: Displacement of [3H] DPCPX from human A1 adenosine receptor expressed in Flp-In-CHO cell membrane at 1 uM incubated for 4 hrs by microbeta scintillation counting method; format: cell membranes; settings: filed as antagonist
Method in brief: as §1

[6] = Solubility of the compound at 10 uM; format: physicochemical
[7] = target: T3, Adenosine receptor A3 (Homo sapiens) (UniProt P0DMS8); test: Inhibition of CA200645 binding to NanoLuc-fused human Adenosine A3 receptor expressed in HEK293-A cells using furimazine as substrate preincubated for 3 hrs followed by ligand washout and further incubated for 60 mins with CA200645 by NanoBRET assay; format: cell-based
T3 sequence (whole entry): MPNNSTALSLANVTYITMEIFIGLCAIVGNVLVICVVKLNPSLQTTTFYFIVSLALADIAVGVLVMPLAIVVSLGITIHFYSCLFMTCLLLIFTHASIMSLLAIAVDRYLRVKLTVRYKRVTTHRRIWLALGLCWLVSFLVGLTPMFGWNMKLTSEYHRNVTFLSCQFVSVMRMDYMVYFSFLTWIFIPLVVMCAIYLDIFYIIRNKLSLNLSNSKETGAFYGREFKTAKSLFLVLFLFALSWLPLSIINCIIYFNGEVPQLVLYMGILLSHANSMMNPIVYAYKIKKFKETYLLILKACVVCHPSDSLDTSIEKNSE
Method in brief: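 HEK293A cells transiently transfected (PEI) with N-terminal Nluc-A3R cDNA, assayed 48 h post-transfection. Cells incubated with competing ligands for 3 h in binding buffer, then washed 6 × 20 min. 5 nM CA200645 added for 60 min at room temperature, then 10 μM furimazine (final). BRET read as 610/460 nm emission ratio at 25 °C. Nonspecific binding defined with 1 μM MRS1220.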

[8] = target: T4, Adenosine receptor A2a (Homo sapiens, UniProt P29274); test: Antagonist activity at human adenosine A2A receptor expressed in Flp-In-CHO cell membrane assessed as inhibition of NECA-induced cAMP accumulation in presence of forskolin measured after 40 mins by alpha screen LANCE assay; format: functional, cell membranes
T4 sequence (P29274 whole entry): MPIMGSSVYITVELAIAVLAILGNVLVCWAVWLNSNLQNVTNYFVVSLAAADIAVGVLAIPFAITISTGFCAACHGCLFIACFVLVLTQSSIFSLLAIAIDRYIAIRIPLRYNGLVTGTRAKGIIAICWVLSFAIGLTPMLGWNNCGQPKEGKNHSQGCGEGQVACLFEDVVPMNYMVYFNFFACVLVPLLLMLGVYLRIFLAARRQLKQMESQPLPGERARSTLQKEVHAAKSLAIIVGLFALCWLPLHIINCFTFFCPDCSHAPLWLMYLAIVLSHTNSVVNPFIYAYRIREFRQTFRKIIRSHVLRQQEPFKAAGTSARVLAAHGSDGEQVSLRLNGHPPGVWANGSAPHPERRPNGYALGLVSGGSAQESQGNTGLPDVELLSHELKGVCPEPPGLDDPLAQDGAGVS

[9] = target: T5, Adenosine receptor A3 (Homo sapiens, UniProt P0DMS8); test: Antagonist activity at human adenosine A3 receptor expressed in Flp-In-CHO cell membrane assessed as inhibition of NECA-induced cAMP accumulation in presence of forskolin measured after 40 mins by alpha screen LANCE assay; format: functional, cell membranes
T5 sequence (P0DMS8 whole entry): T3 sequence (whole entry)

[10] = target: T6, Adenosine receptor A2b (Homo sapiens, UniProt P29275); test: (§2) Antagonist activity at human adenosine A2B receptor expressed in Flp-In-CHO cell membrane assessed as inhibition of NECA-induced cAMP accumulation in presence of forskolin measured after 40 mins by alpha screen LANCE assay; format: functional
T6 sequence (P29275 whole entry): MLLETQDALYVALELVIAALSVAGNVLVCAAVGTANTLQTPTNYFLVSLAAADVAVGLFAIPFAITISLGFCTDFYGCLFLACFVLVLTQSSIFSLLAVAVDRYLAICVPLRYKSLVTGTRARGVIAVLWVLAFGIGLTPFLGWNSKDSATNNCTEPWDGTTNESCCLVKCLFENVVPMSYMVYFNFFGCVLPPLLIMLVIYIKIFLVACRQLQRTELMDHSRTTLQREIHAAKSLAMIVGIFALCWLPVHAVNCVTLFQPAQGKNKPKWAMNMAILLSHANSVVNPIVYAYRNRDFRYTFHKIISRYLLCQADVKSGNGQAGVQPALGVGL
Method in brief: (§3)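 A2BR-FlpInCHO cells seeded at 30000 cells/well and incubated overnight at 37 °C. Antagonists tested against a submaximal (EC80) NECA concentration; NECA curves run alongside. cAMP response normalized to buffer (0%) and 3 μM forskolin (100%). Affinity derived by fitting NECA–antagonist interaction data to a competitive model. Duplicates, ≥3 experiments.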

[11] = target: T1, Adenosine receptor A1; test: Displacement of [3H] DPCPX from human adenosine A1 receptor expressed in Flp-In-CHO cell membrane incubated for 3 hrs followed by compound washout and further incubated for 4 hrs with radioligand by microbeta scintillation counting method; format: cell membranes
[12] = target: T3, Adenosine receptor A3 (Homo sapiens); settings: Flp-In-CHO, Membrane, filed as antagonist, time 40.0 min
[13] = target: T1, Adenosine receptor A1; test: Antagonist activity at human adenosine A1 receptor expressed in Flp-In-CHO cell membrane assessed as inhibition of NECA-induced cAMP accumulation in presence of forskolin measured after 40 mins by alpha screen LANCE assay; format: functional, cell membranes
[14] = target: T7, Adenosine receptor A2b (Homo sapiens) (UniProt P29275); test: as §2; format: functional; settings: filed as antagonist
T7 sequence (whole entry): T6 sequence (P29275 whole entry)
Method in brief: as §3

[15] = target: T4, Adenosine receptor A2a; settings: Flp-In-CHO, Membrane, filed as antagonist, time 40.0 min
[16] = target: T2, Adenosine receptor A1 (Homo sapiens); settings: Flp-In-CHO, Membrane, filed as antagonist, time 40.0 min; remark: listed apart in the source

Compound: CCCCn1c(=O)c2nc(C3CCCCC3)[nH]c2n(CCCNC(=O)c2ccc(S(=O)(=O)F)cc2)c1=O
Ki [1]: 26 nM | pKb [2]: 7.59 | Activity [3]: inactive | Ki [4]: 12.1 nM | Activity [5]: Active | solubility [6]: Insoluble

Ki [1]: 92 nM | pKb [2]: 7.04 | Ki [4]: 179 nM | inhibition [7]: inactive
Compound: CCCCn1c(=O)c2nc(C34CCC(C(=O)OC)(CC3)CC4)[nH]c2n(CCCNC(=O)c2ccc(S(=O)(=O)O)cc2)c1=O

Compound: CCCCn1c(=O)c2nc(C34CCC(C(=O)NCCCCN=[N+]=[N-])(CC3)CC4)[nH]c2n(CCCNC(=O)c2ccc(S(=O)(=O)F)cc2)c1=O
Ki [8]: 166 nM | Ki [9]: 4.9 nM | Ki [10]: 26.3 nM

Compound: CCCn1c(=O)c2nc(C34CCC(C(=O)NCCCN=[N+]=[N-])(CC3)CC4)[nH]c2n(CCCNC(=O)c2ccc(S(=O)(=O)F)cc2)c1=O
Ki [11]: 7.8 nM | Ki [1]: 0.6 nM | Ki [8]: 26.3 nM | pKb [2]: 9.19 | pKb [12]: 7.96 | Ki [9]: 11 nM | Ki [13]: 2.8 nM | pKb [14]: 7.75 | Ki [10]: 17.8 nM | Ki [4]: 3.5 nM | pKb [15]: 7.58 | pKb [16]: 8.56

Compound: CCCCn1c(=O)c2nc(C34CCC(C(=O)NCCOCCOCCN=[N+]=[N-])(CC3)CC4)[nH]c2n(CCCNC(=O)c2ccc(S(=O)(=O)F)cc2)c1=O
Ki [11]: 10 nM | Ki [1]: 1.4 nM | Ki [8]: 31.6 nM | pKb [2]: 8.86 | pKb [12]: 7.4 | Ki [9]: 39.8 nM | Ki [13]: 3.5 nM | pKb [14]: 7.64 | Ki [10]: 22.9 nM | Ki [4]: 6.1 nM | pKb [15]: 7.5 | pKb [16]: 8.45

Compound: C#CCCCCNC(=O)C12CCC(c3nc4c(=O)n(CCCC)c(=O)n(CCCNC(=O)c5ccc(S(=O)(=O)F)cc5)c4[nH]3)(CC1)CC2
Ki [11]: 9.3 nM | Ki [1]: 0.6 nM | Ki [9]: 43.7 nM | Ki [13]: 3.9 nM | Ki [10]: 35.4 nM | Ki [4]: 1.6 nM | inhibition ([7]; filed as antagonist): Active

Compound: CCCCn1c(=O)c2nc(C34CCC(C(=O)NCCCCCCCCN=[N+]=[N-])(CC3)CC4)[nH]c2n(CCCNC(=O)c2ccc(S(=O)(=O)F)cc2)c1=O
Ki [11]: 16.1 nM | Ki [1]: 2.4 nM | Ki [13]: 10.2 nM | Ki [10]: 6.7 nM | Ki [4]: 3.7 nM

Compound: CCCCn1c(=O)c2nc(C34CCC(C(=O)OC)(CC3)CC4)[nH]c2n(CCCNC(=O)c2ccc(S(=O)(=O)F)cc2)c1=O
Ki [11]: 89.3 nM | Ki [1]: 17.1 nM | pKb [2]: 7.77 | Ki [4]: 17.3 nM | inhibition ([7]; filed as antagonist): Active

Compound: CCCCn1c(=O)c2nc(C34CCC(C(=O)NCCOCCOCCOCCN=[N+]=[N-])(CC3)CC4)[nH]c2n(CCCNC(=O)c2ccc(S(=O)(=O)F)cc2)c1=O
Ki [8]: 36.3 nM | Ki [9]: 8.3 nM | Ki [10]: 95.5 nM

Compound: CCCCn1c(=O)c2nc(C34CCC(C(=O)NCCCN=[N+]=[N-])(CC3)CC4)[nH]c2n(CCCNC(=O)c2ccc(S(=O)(=O)F)cc2)c1=O
Ki [8]: 38 nM | Ki [9]: 4.2 nM | Ki [10]: 79.4 nM | inhibition ([7]; filed as antagonist): Active

Compound: C#CCNC(=O)C12CCC(c3nc4c(=O)n(CCCC)c(=O)n(CCCNC(=O)c5ccc(S(=O)(=O)F)cc5)c4[nH]3)(CC1)CC2
Ki [11]: 38.8 nM | Ki [1]: 585 nM | pKb [2]: 6.23 | pKb [12]: 7.33 | Ki [9]: 46.8 nM | Ki [13]: 30.9 nM | Ki [4]: 26.1 nM | pKb [16]: 7.51 | inhibition ([7]; filed as antagonist): Active

Ki [1]: 87.5 nM | pKb [2]: 7.06 | Ki [4]: 605 nM | inhibition [7]: inactive
Compound: CCCCn1c(=O)c2nc(C34CCC(C(=O)NCCCN=[N+]=[N-])(CC3)CC4)[nH]c2n(CCCNC(=O)c2ccc(S(=O)(=O)O)cc2)c1=O

Compound: CCCn1c(=O)[nH]c2nc(-c3ccc(S(=O)(=O)N4CCN(c5ccc(Cl)cc5)CC4)cc3)[nH]c2c1=O
pKb [14]: 8.87 | Ki [10]: 1.3 nM

Compound: O[C@H]1CC[C@H](Nc2nc(-c3ccccc3)nc3[nH]ccc23)CC1
Ki [1]: 0.5 nM | pKb [2]: 9.27 | Ki [13]: 0.4 nM | Ki [4]: 0.6 nM | pKb [16]: 9.44
